Results reported in ChEMBL document CHEMBL4041500, “Attenuation of Mycobacterium species through direct and macrophage mediated pathway by unsymmetrical diaryl urea” (Eur J Med Chem, 2017).
Converted amounts (≈) assume the structure as drawn.

Legend:
[1] = test system: Mycobacterium tuberculosis; assay: Antimycobacterial activity against Mycobacterium tuberculosis H37Rv ATCC 27294 after 7 days by microplate alamar blue assay; assay type: functional; details: H37Rv ATCC 27294, 168 h
In short: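 MABA run in 7H12 medium in 96-well plates for 7 days at 37 °C. Alamar Blue and Tween 80 were then added for a further 24 h. Fluorescence was read at 530/590 nm. MIC was the lowest concentration giving a 90% fluorescence (or luminescence) reduction versus controls. Luciferase reporter strains or intracellular ATP were used for compounds with background fluorescence. Isoniazid and rifampin were run as controls.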

[2] = test system: Mycolicibacterium smegmatis; assay: Antimycobacterial activity against Mycobacterium smegmatis MC2 155 after 48 hrs by serial dilution method; assay type: functional; details: str. MC2 155, 48 h
In short: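 M. smegmatis grown in Middlebrook 7H9 with 10% albumin–dextrose complex and 0.03% Tween80 at 37 °C. Twofold serial dilutions of compound were combined with mid-log culture diluted to OD570 0.01, giving a final range of […] in 7H9 broth. Incubated in ambient air at 37 °C for 48 h. MIC taken as the lowest concentration preventing visible growth.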

Peritoneal macrophage = assay: Cytotoxicity against Balb/c mouse peritoneal macrophages assessed as reduction in cell viability after 48 hrs by MTT assay; assay type: cell-based
In short: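 Murine peritoneal macrophages, 1 × 10^6 cells/well, exposed to compound at 0.1 to 250 µg/ml in RPMI-1640 with 10% FBS for 48h. MTT (5 mg/ml) added for 3 h at 37°C, formazan dissolved in 0.04M HCl in isopropanol for 15 min at room temperature, absorbance read at 570 nm. IC50 (50% loss of viability) taken from a dose–response curve of percentage activity versus log10 concentration.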

HepG2 = assay: Cytotoxicity against human HepG2 cells assessed as reduction in cell viability after 72 hrs by MTT assay; assay type: cell-based; details: hepg2, 72 h
In short: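 HepG2 cells grown in Eagle's MEM with 10% FBS at 37 °C and 5% CO2. Cells were scraped, resuspended at ~1 × 10^6 cells/mL, plated and left 24 h, then exposed to compound at 400 to 0.2 µg/mL for 72 h. Viability read by MTT assay. IC50 (50% loss of viability) taken from a dose–response curve versus log10 concentration.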

[3] = test system: Mycobacterium tuberculosis; assay: Antimycobacterial activity against Mycobacterium tuberculosis H37Rv ATCC 27294 at 50 ug/ml after 7 days by microplate alamar blue assay relative to control; assay type: functional; details: H37Rv ATCC 27294, 168 h
[4] = test system: Mycobacterium tuberculosis; assay: Antimycobacterial activity against Mycobacterium tuberculosis MC2 6030 after 2 to 3 weeks by agar plate method; assay type: functional
In short: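 Strain mc²6030 is a pantothenate auxotroph lacking RD1, grown at 37 °C in Sauton's medium plus 20 μg/ml pantothenic acid. Serial 10-fold dilutions of actively growing culture were plated on 7H10/OADC agar with 20 μg/ml pantothenic acid and increasing compound concentrations, from 10 mg/ml DMSO stocks. Plates were held 2–3 weeks at 37 °C. MIC was the concentration inhibiting 99% of growth; isoniazid served as control.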

Compound | MIC90 [1] [µg/mL] | MIC [2] [µg/mL] | Activity (Peritoneal macrophage) [µg/mL] | Activity (HepG2) [µg/mL] | inhibition at 50 µg/mL [3] [%] | MIC99 [4] [µg/mL]
CC(C)=CCOc1cccc(NC(=O)Nc2ccccc2Cl)c1 | > 50 | 50 (≈ 151 µM) | 105.6 | 128.2 | 64 | –
CC(C)=CCOc1cccc(NC(=O)Nc2cccc(Br)c2)c1 | 26.5 (≈ 70.6 µM) | 12.5 (≈ 33.3 µM) | 131.8 | 148.1 | – | –
C=CCOc1ccc(NC(=O)Nc2ccccc2)cc1 | > 50 | > 200 | 152.6 | 182.4 | 84 | > 100
CCCCOc1cccc(NC(=O)Nc2cccc([N+](=O)[O-])c2)c1 | > 50 | > 200 | 74.3 | 97.3 | 79 | 50 (≈ 152 µM)
CCCCOc1ccc(NC(=O)Nc2ccccc2)cc1 | > 50 | > 200 | 108.9 | 132.5 | 41 | > 100
CC(C)=CCOc1cccc(NC(=O)Nc2ccc(Cl)cc2)c1 | > 50 | 50 to 100 (≈ 151 to 302 µM) | 115.3 | 122.3 | 75 | –
CCCCOc1ccc(NC(=O)Nc2cccc([N+](=O)[O-])c2)cc1 | – | – | 75.2 | – | – | –
CCCCOc1cccc(NC(=O)Nc2ccccc2C)c1 | > 50 | > 200 | 152.9 | 175.1 | 70 | > 100
CC(C)CCOc1ccc(NC(=S)Nc2ccc(OCCC(C)C)cc2)cc1 [TIOCARLIDE] | 2.3 (≈ 5.74 µM) | 25 (≈ 62.4 µM) | 12.5 | 31.3 | – | –
C=CCOc1cccc(NC(=O)Nc2ccccc2C)c1 | > 50 | > 200 | 90.3 | 102.4 | 68 | > 100
CC(C)=CCOc1ccc(NC(=O)Nc2cccc([N+](=O)[O-])c2)cc1 | > 50 | > 200 | 131.2 | 142.6 | 69 | > 100
C=CCOc1cccc(NC(=O)Nc2ccccc2)c1 | > 50 | 100 (≈ 373 µM) | 142.5 | 150.6 | 73 | 20 (≈ 74.5 µM)
CC(C)=CCOc1cccc(NC(=O)Nc2ccc(F)cc2)c1 | > 50 | 100 (≈ 318 µM) | 87.1 | 102.8 | 68 | –
CC(C)=CCOc1cccc(NC(=O)Nc2ccccc2C(F)(F)F)c1 | > 50 | 12.5 (≈ 34.3 µM) | 69.4 | 71.4 | 45 | –
C=CCOc1ccc(NC(=O)Nc2ccccc2C)cc1 | 24.5 (≈ 86.8 µM) | 50 (≈ 177 µM) | 122.1 | 99.2 | – | 100 (≈ 354 µM)
CC(C)=CCOc1cccc(NC(=O)Nc2ccccc2[N+](=O)[O-])c1 | > 50 | > 200 | 58.1 | 61.4 | 43 | –
NNC(=O)c1ccncc1 [ISONIAZID] | 0.11 (≈ 0.802 µM) | 6.25 (≈ 45.6 µM) | > 200 | > 200 | – | 0.05 (≈ 0.365 µM)
CC(C)=CCOc1cccc(NC(=O)Nc2ccccc2Br)c1 | 38.7 (≈ 103 µM) | 25 (≈ 66.6 µM) | 119.4 | 131.9 | – | –
CC(C)=CCOc1cccc(NC(=O)Nc2ccc(C(F)(F)F)cc2)c1 | > 50 | 6.25 (≈ 17.2 µM) | 115.3 | 142.2 | 69 | –
CC(C)=CCOc1cccc(NC(=O)Nc2cccc(C)c2)c1 | 32.2 (≈ 104 µM) | 50 (≈ 161 µM) | 160.3 | 175.3 | – | –
C=CCOc1ccc(NC(=O)Nc2cccc([N+](=O)[O-])c2)cc1 | 45.5 (≈ 145 µM) | 100 (≈ 319 µM) | 87.5 | 111.4 | – | 10 to 100 (≈ 31.9 to 319 µM)
CC(C)=CCOc1ccc(NC(=O)Nc2ccccc2C)cc1 | > 50 | 50 to 200 (≈ 161 to 644 µM) | 81.3 | – | 61 to 75 | 50 to 100 (≈ 161 to 322 µM)
CC(C)=CCOc1cccc(NC(=O)Nc2ccccc2F)c1 | > 50 | 50 (≈ 159 µM) | 68.2 | 82.4 | 45 | –
CC(C)=CCOc1cccc(NC(=O)Nc2ccc(Br)cc2)c1 | > 50 | 50 to 100 (≈ 133 to 266 µM) | 140.2 | 135.6 | 86 | –
CC(C)=CCOc1cccc(NC(=O)Nc2ccc(C)cc2)c1 | 10.5 (≈ 33.8 µM) | 12.5 (≈ 40.3 µM) | 127.6 | 140.6 | – | –
CC(C)=CCOc1cccc(NC(=O)Nc2cccc(Cl)c2)c1 | 48.6 (≈ 147 µM) | 25 (≈ 75.6 µM) | 96.7 | 114.3 | – | –
CC(C)=CCOc1cccc(NC(=O)Nc2ccc([N+](=O)[O-])cc2)c1 | > 50 | 100 (≈ 293 µM) | 75.2 | 91.6 | 94 | –
